{
  "source": "ChEMBL document CHEMBL4330127",
  "about": "“Discovery of Novel Pyruvate Dehydrogenase Kinase 4 Inhibitors for Potential Oral Treatment of Metabolic Diseases” (J Med Chem, 2019)",
  "key": {"[1]": {"test_system": "RKO", "test": "Cell cycle arrest in human RKO cells assessed as accumulation at sub-G1 phase at 25 uM after 24 hrs in presence of oxaliplatin propidium iodide staining based flow cytometry (reference value: 12%)", "format": "functional", "outline": "(§1)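 HCT116 and RKO cells were treated with compound alone or with oxaliplatin for 24 h before harvest. Cells were stained with propidium iodide, and DNA content was analysed by flow cytometry. Cell-cycle phase populations, including sub-G1, are given as percentages.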"}, "[2]": {"test_system": "RKO", "test": "Cell cycle arrest in human RKO cells assessed as accumulation at G1/G0 phase at 50 uM after 24 hrs propidium iodide staining based flow cytometry (reference value: 39.9%)", "format": "functional", "outline": "as §1"}, "[3]": {"test_system": "RKO", "test": "Induction of apoptosis in human RKO cells assessed as increase in cleaved caspase-3 expression at 10 to 50 uM after 24 hrs by Western blot analysis", "format": "functional, cell-based", "outline": "(§2)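 HCT116 and RKO cells given a range of compound doses for 24 h; lysates probed by Western blot for apoptosis-related proteins (p53, BAX, BCLxL).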"}, "[4]": {"test_system": "HCT-116", "test": "Cell cycle arrest in human HCT116 cells assessed as accumulation at G1/G0 phase at 25 uM after 24 hrs in presence of oxaliplatin propidium iodide staining based flow cytometry (reference value: 41.3%)", "format": "functional", "outline": "as §1"}, "[5]": {"molecular_target": "Cellular tumor antigen p53 (Homo sapiens) (UniProt P04637)", "sequence (P04637 whole entry, looked up)": "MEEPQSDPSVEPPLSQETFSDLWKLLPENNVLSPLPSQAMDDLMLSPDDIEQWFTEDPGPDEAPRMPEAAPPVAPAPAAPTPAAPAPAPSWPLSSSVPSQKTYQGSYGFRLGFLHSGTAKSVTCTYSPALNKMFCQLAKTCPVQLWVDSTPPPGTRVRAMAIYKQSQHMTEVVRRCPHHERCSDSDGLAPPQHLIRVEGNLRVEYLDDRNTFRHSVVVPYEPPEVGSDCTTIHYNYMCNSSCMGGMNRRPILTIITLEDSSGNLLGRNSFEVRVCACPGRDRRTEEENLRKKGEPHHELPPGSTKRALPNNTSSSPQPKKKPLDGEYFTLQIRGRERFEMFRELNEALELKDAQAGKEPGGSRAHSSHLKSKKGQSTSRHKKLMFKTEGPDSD", "test": "Induction of p53 phosphorylation at Ser-15 residue in human HCT116 cells after 24 hrs by Western blot analysis", "format": "cell-based", "outline": "as §2"}, "[6]": {"test_system": "RKO", "test": "Cell cycle arrest in human RKO cells assessed as accumulation at S phase at 25 uM after 24 hrs in presence of oxaliplatin propidium iodide staining based flow cytometry (reference value: 4.5%)", "format": "functional"}, "[7]": {"test_system": "RKO", "test": "Induction of apoptosis in human RKO cells assessed as early apoptotic cells at 25 uM after 24 hrs in presence of oxaliplatin by Annexin V/propidium iodide staining based flow cytometry (reference value: 6.33%)", "format": "functional"}, "[8]": {"molecular_target": "[Pyruvate dehydrogenase (acetyl-transferring)] kinase isozyme 4, mitochondrial (Homo sapiens, UniProt Q16654)", "sequence (Q16654 whole entry, looked up)": "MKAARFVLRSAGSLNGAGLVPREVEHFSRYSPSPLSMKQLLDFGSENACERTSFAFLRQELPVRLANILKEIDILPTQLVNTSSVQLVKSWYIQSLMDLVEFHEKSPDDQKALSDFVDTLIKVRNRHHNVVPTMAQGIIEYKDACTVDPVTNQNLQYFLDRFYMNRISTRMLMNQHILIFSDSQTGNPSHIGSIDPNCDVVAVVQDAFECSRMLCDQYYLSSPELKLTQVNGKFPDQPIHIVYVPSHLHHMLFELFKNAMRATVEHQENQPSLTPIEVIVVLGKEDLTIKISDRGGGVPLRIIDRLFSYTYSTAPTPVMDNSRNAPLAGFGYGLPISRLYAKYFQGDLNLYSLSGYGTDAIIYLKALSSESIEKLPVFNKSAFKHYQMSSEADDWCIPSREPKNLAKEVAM", "test": "Inhibition of PDK4 in HEK293T cells assessed as reduction in PDHE1alpha phosphorylation at Ser-232 residue by measuring phosphorylated PDHE1alpha level at 10 uM after 24 hrs by Western blot analysis", "format": "cell-based", "outline": "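HEK293T cells grown in high-glucose DMEM with 10% FBS at 37 °C, 5% CO2. Medium renewed after 24 h, then cells exposed to compound for 24 h and lysed. 20 μg protein per lane Western blotted with antibodies to phospho-PDHE1α Ser232, Ser293 and Ser300 and to total PDHE1α. Band intensity quantified relative to control; triplicate.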"}, "[9]": {"test_system": "RKO", "test": "Induction of apoptosis in human RKO cells assessed as decrease in Bcl-XL expression at 10 to 50 uM after 24 hrs by Western blot analysis", "format": "functional, cell-based", "outline": "as §2"}, "[10]": {"test": "AUCt in rat at 5 mg/kg, iv", "format": "ADME, organism-based", "settings": "in vivo", "outline": "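Male rats given a single dose, 5 mg/kg intravenously or 10 mg/kg orally. Plasma PK parameters were reported as mean ± SD: AUCt, AUC∞, Cmax, Tmax, T1/2, CL, Vss and oral bioavailability F.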"}, "[11]": {"test_system": "HCT-116", "test": "Induction of apoptosis in human HCT116 cells assessed as late apoptotic cells at 10 uM after 24 hrs by Annexin V/propidium iodide staining based flow cytometry (reference value: 8.36%)", "format": "functional"}, "[12]": {"test_system": "RKO", "test": "Induction of apoptosis in human RKO cells after 24 hrs by Annexin V/propidium iodide staining based flow cytometry", "format": "functional, cell-based"}, "[13]": {"test_system": "RKO", "test": "Induction of apoptosis in human RKO cells assessed as increase in Bax expression at 10 to 50 uM after 24 hrs by Western blot analysis", "format": "functional, cell-based", "outline": "as §2"}, "[14]": {"test_system": "RKO", "test": "Cell cycle arrest in human RKO cells assessed as accumulation at sub-G1 phase at 10 uM after 24 hrs propidium iodide staining based flow cytometry (reference value: 17.6%)", "format": "functional"}, "[15]": {"test": "Metabolic stability in rat liver microsomes assessed as parent compound remaining after 30 mins by LC-MS/MS analysis", "format": "ADME, Microsome", "settings": "read-out: Stability"}, "[16]": {"test_system": "HCT-116", "test": "Cell cycle arrest in human HCT116 cells assessed as accumulation at G2/M phase at 25 uM after 24 hrs in presence of oxaliplatin propidium iodide staining based flow cytometry (reference value: 28.2%)", "format": "functional", "outline": "as §1"}, "[17]": {"test_system": "RKO", "test": "Cell cycle arrest in human RKO cells assessed as accumulation at G2/M phase at 25 uM after 24 hrs in presence of oxaliplatin propidium iodide staining based flow cytometry (reference value: 39.2%)", "format": "functional", "outline": "as §1"}, "[18]": {"test_system": "HCT-116", "test": "Induction of apoptosis in human HCT116 cells assessed as decrease in Bcl-XL expression at 10 to 50 uM after 24 hrs by Western blot analysis", "format": "functional, cell-based", "outline": "as §2"}, "[19]": {"molecular_target": "UDP-glucuronosyltransferase 1A1 (Homo sapiens, UniProt P22309)", "sequence (P22309 whole entry)": "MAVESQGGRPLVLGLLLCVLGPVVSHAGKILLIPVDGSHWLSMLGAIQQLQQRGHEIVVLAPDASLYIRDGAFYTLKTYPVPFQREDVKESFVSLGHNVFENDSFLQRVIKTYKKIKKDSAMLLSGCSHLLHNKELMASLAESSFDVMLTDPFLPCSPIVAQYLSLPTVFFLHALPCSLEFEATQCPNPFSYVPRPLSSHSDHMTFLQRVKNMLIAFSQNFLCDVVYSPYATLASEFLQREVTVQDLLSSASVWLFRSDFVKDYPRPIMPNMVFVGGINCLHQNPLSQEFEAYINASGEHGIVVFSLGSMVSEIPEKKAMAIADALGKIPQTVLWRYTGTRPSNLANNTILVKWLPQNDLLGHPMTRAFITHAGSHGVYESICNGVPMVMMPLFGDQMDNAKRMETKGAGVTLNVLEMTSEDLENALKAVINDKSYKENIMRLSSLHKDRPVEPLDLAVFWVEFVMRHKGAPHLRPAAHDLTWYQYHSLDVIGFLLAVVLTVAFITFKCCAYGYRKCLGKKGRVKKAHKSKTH", "test": "Inhibition of UGT1A1 in human liver microsomes assessed as reduction in SN-38 glucuronidation by tandem mass spectrometry analysis", "format": "ADME", "outline": "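Pooled human liver microsomes; test compound at final 0–50 μM in a cocktail incubation with probe substrates: midazolam 1′-hydroxylation (CYP3A), SN-38 glucuronidation (UGT1A1), trifluoperazine N-glucuronidation (UGT1A4), mycophenolic acid glucuronidation (UGT1A9), naloxone 3-glucuronidation (UGT2B7). Metabolites measured by tandem MS; IC50 determined; duplicate.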"}, "[20]": {"test_system": "NIH3T3", "test": "Cytotoxicity against mouse NIH/3T3 cells", "format": "cell-based"}, "[21]": {"test_system": "HCT-116", "test": "Cell cycle arrest in human HCT116 cells assessed as accumulation at S phase at 25 uM after 24 hrs propidium iodide staining based flow cytometry (reference value: 18%)", "format": "functional", "outline": "as §1"}, "[22]": {"test_system": "Mus musculus", "test": "Antidiabetic activity in high-fat diet induced obese C57BL/6J mouse assessed as reduction in blood glucose level at 100 mg/kg, po administered for 1 week starting from week 4 post high fat diet followed by glucose challenge and measured up to 120 mins by IPGTT", "format": "functional, organism-based", "outline": "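Eight-week-old C57BL/6J mice were fed a high-fat diet (60% kcal fat, 0.5% cholesterol, 10% fructose) for 4 weeks. From week 4 they were dosed orally for 1 week (n = 6 per group), with sitagliptin 10 mg/kg as comparator. An intraperitoneal glucose tolerance test (1.5 g/kg glucose) followed, and the area under the curve was calculated.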"}, "[23]": {"test_system": "RKO", "test": "Cell cycle arrest in human RKO cells assessed as accumulation at G2/M phase at 25 uM after 24 hrs propidium iodide staining based flow cytometry (reference value: 23.3%)", "format": "functional", "outline": "as §1"}, "[24]": {"test_system": "HCT-116", "test": "Cell cycle arrest in human HCT116 cells assessed as accumulation at G2/M phase at 50 uM after 24 hrs propidium iodide staining based flow cytometry (reference value: 22.2%)", "format": "functional", "outline": "as §1"}, "[25]": {"test_system": "RKO", "test": "Induction of apoptosis in human RKO cells assessed as live cells at 25 uM after 24 hrs by Annexin V/propidium iodide staining based flow cytometry (reference value: 82.4%)", "format": "functional"}, "[26]": {"test_system": "RKO", "test": "Induction of apoptosis in human RKO cells assessed as necrotic cells at 50 uM after 24 hrs by Annexin V/propidium iodide staining based flow cytometry (reference value: 0.56%)", "format": "functional"}, "[27]": {"test_system": "RKO", "test": "Induction of apoptosis in human RKO cells assessed as live cells at 50 uM after 24 hrs by Annexin V/propidium iodide staining based flow cytometry (reference value: 82.4%)", "format": "functional"}, "[28]": {"test_system": "HCT-116", "test": "Induction of apoptosis in human HCT116 cells assessed as live cells at 25 uM after 24 hrs by Annexin V/propidium iodide staining based flow cytometry (reference value: 84.4%)", "format": "functional"}},
  "note": "Active and inactive are the calls of the source. No cut-off for these calls is given here.",
  "data": [
    {"smiles": "Cl.O=C1c2ccccc2C(=O)c2c1cccc2-c1cnn(C2CCNCC2)c1", "values": [
      {"measurement": "Activity", "setting": "[1]", "value": 67.4, "unit": "%"},
      {"measurement": "Activity", "setting": "[2]", "value": 3.4, "unit": "%"},
      {"measurement": "Activity", "setting": "[3]", "value": "Active"},
      {"measurement": "Activity", "setting": "[4]", "value": 17.8, "unit": "%"},
      {"measurement": "Activity", "setting": "[5]", "value": "Dose-dependent effect"},
      {"measurement": "Activity", "setting": "[6]", "value": 5.2, "unit": "%"},
      {"measurement": "Activity", "setting": "[7]", "value": 24.4, "unit": "%"},
      {"measurement": "fold change (FC)", "setting": "[8]", "value": 0.04},
      {"measurement": "Activity", "setting": "[9]", "value": "Active"},
      {"measurement": "AUC(0-t)", "setting": "[10]", "value": 7020, "unit": "ng·h/mL"},
      {"measurement": "Activity", "setting": "[11]", "value": 7.1, "unit": "%"},
      {"measurement": "Activity", "setting": "[12]", "value": "Dose-dependent effect"},
      {"measurement": "Activity", "setting": "[13]", "value": "Active"},
      {"measurement": "Activity", "setting": "[14]", "value": 21.4, "unit": "%"},
      {"measurement": "remaining at 0.5 h", "setting": "[15]", "value": 67.8, "unit": "%"},
      {"measurement": "Activity", "setting": "[16]", "value": 33.5, "unit": "%"},
      {"measurement": "Activity", "setting": "[17]", "value": 19.2, "unit": "%"},
      {"measurement": "Activity", "setting": "[18]", "value": "Active"},
      {"measurement": "IC50", "setting": "[19]", "value": "> 50", "unit": "µM"},
      {"measurement": "IC50", "setting": "[20]", "value": 39.6, "unit": "µM"},
      {"measurement": "Activity", "setting": "[21]", "value": 11.4, "unit": "%"},
      {"measurement": "Activity", "setting": "[22]", "value": "Active"},
      {"measurement": "Activity", "setting": "[23]", "value": 21.6, "unit": "%"},
      {"measurement": "Activity", "setting": "[24]", "value": 5.3, "unit": "%"},
      {"measurement": "Activity", "setting": "[25]", "value": 36.7, "unit": "%"},
      {"measurement": "Activity", "setting": "[26]", "value": 0.006, "unit": "%"},
      {"measurement": "Activity", "setting": "[27]", "value": 9.59, "unit": "%"},
      {"measurement": "Activity", "setting": "[28]", "value": 49.4, "unit": "%"}
    ]}
  ]
}
